The values below come from ChEMBL document CHEMBL1649288, “Fmt bypass in Pseudomonas aeruginosa causes induction of MexXY efflux pump expression” (2009).

≈ marks a conversion by molar mass, not a printed value.

What all share (assay type): functional
Assay [1] concerns Pseudomonas aeruginosa. Put plainly: Antibacterial activity against wild type Pseudomonas aeruginosa PAO1 NB52019 by broth microdilution method. In a few lines:
(§1)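 Broth microdilution following standard CLSI guidelines. P. aeruginosa strains were routinely cultured at 37°C in Mueller-Hinton or Luria broth. Where plasmids required selection, media carried gentamicin or tetracycline (100 μg/ml) or carbenicillin (100 μg/ml).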
On the technique in general: In broth dilution the organism is exposed to a series of concentrations in liquid medium.

Assay [2] relates to Pseudomonas aeruginosa. Description: Antibacterial activity against Pseudomonas aeruginosa PAO1 NB52021 expressing mexB by broth microdilution method. A digest of the protocol:
(§2)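 Broth microdilution MICs run per standard CLSI guidelines; P. aeruginosa strains routinely grown at 37°C in Mueller-Hinton or Luria medium.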

Assay [3] concerns Pseudomonas aeruginosa. Description: Antibacterial activity against Pseudomonas aeruginosa PAO1 NB52022 expressing mexX by broth microdilution method. In a few lines:
as §1

For assay [4], the system named is Pseudomonas aeruginosa. Put plainly: Antibacterial activity against Pseudomonas aeruginosa PAO1 NB52023 expressing mexB and mexX by broth microdilution method. In a few lines:
as §2

Assay [5] has as its system Pseudomonas aeruginosa. Put plainly: Antibacterial activity against Pseudomonas aeruginosa PAO1 NB52020 expressing mexAB-oprM by broth microdilution method. In a few lines: as §1
The subject of assay [6] is Pseudomonas aeruginosa. Description: Antibacterial activity against Pseudomonas aeruginosa PAO1 CDS1 expressing 14-bp deleted nfxB at base 92 by broth microdilution method. In a few lines:
as §2

Assay [7] deals with Pseudomonas aeruginosa. Description: Antibacterial activity against Pseudomonas aeruginosa PAO1 CDS6 expressing nfxB A115C, T39P mutant by broth microdilution method. A digest of the protocol:
as §1

For assay [8], the system named is Pseudomonas aeruginosa. Description: Antibacterial activity against Pseudomonas aeruginosa PAO1 CDS28 expressing 16-bp deleted fmt at position 833 by broth microdilution method. In a few lines:
as §2

The subject of assay [9] is Pseudomonas aeruginosa. Put plainly: Antibacterial activity against Pseudomonas aeruginosa PAO1 CDS28 harboring pSW1 by broth microdilution method. In a few lines: as §1
Assay [10] relates to Pseudomonas aeruginosa. Description: Antibacterial activity against Pseudomonas aeruginosa PAO1 CDS13 expressing mexAB-oprM fmt C127T, R43C mutant by broth microdilution method. A digest of the protocol: as §1
Assay [11] relates to Pseudomonas aeruginosa. Put plainly: Antibacterial activity against Pseudomonas aeruginosa PAO1 CDS13 harboring pSW1 by broth microdilution method. A digest of the protocol:
as §1

Assay [12] deals with Pseudomonas aeruginosa. Description: Antibacterial activity against Pseudomonas aeruginosa PAO1 CDR1 expressing fmt::aacC1 by broth microdilution method. In a few lines: as §2
Assay [13] deals with Pseudomonas aeruginosa. Put plainly: Antibacterial activity against Pseudomonas aeruginosa PAO1 CDR2 expressing mexAB-oprM and fmt::aacC1 by broth microdilution method. In a few lines: as §2
The subject of assay [14] is Pseudomonas aeruginosa. Put plainly: Antibacterial activity against Pseudomonas aeruginosa PAO1 CDS30 expressing folD G493T, V165R mutant by broth microdilution method. In a few lines: as §1
Assay [15] deals with Pseudomonas aeruginosa. Put plainly: Antibacterial activity against Pseudomonas aeruginosa PAO1 CDS30 harboring pRC5 by broth microdilution method. In a few lines: as §1
For assay [16], the system named is Pseudomonas aeruginosa. Description: Antibacterial activity against Pseudomonas aeruginosa PAO1 CDS22 expressing mexAB-oprM folD A424C, T142P mutant by broth microdilution method. A digest of the protocol:
as §1

Assay [17] concerns Pseudomonas aeruginosa. Description: Antibacterial activity against Pseudomonas aeruginosa PAO1 CDS22 harboring pRC5 by broth microdilution method. In a few lines: as §1
The subject of assay [18] is Pseudomonas aeruginosa. Put plainly: Induction of mexY (PA2018) gene expression in wild type Pseudomonas aeruginosa PAO1 NB52019 at 12 ug/ml relative to control. In a few lines:
(§3)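 Duplicate P. aeruginosa NB52019 cultures were diluted 1:100 from overnight into 30 ml Luria broth with or without 12 μg/ml drug, shaken at 180 rpm at 37°C to OD600 0.8, and harvested at 15,000 × g for 10 min. Total RNA was purified with a 40-min on-column DNase I step for transcriptional profiling, and treated cultures were compared with untreated ones.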

Assay [19] has as its system Pseudomonas aeruginosa. Put plainly: Induction of mexX (PA2019) gene expression in wild type Pseudomonas aeruginosa PAO1 NB52019 at 12 ug/ml relative to control. In a few lines:
as §3

Assay [20] concerns Pseudomonas aeruginosa. Description: Induction of mexZ (PA2020) gene expression in wild type Pseudomonas aeruginosa PAO1 NB52019 at 12 ug/ml relative to control. In a few lines:
as §3

Assay [21] has as its system Pseudomonas aeruginosa. Description: Induction of […] (PA5471) gene expression in wild type Pseudomonas aeruginosa PAO1 NB52019 at 12 ug/ml relative to control. A digest of the protocol: as §3
For assay [22], the system named is Pseudomonas aeruginosa. Put plainly: Induction of oprM (PA0427) gene expression in wild type Pseudomonas aeruginosa PAO1 NB52019 at 12 ug/ml relative to control. A digest of the protocol:
as §3

As to `CCCC[C@H](CN(O)C=O)C(=O)N1CCC[C@H]1C(=O)Nc1ccc(F)c[n+]1[O-]`, the MIC – broadly, the lowest concentration found to suppress growth – was 128 µg/mL (≈ 323 µM) in the assay with Pseudomonas aeruginosa [1]; 64 µg/mL (≈ 161 µM) against Pseudomonas aeruginosa [2]; 128 µg/mL (≈ 323 µM) with Pseudomonas aeruginosa [3]; 8 µg/mL (≈ 20.2 µM) against Pseudomonas aeruginosa [4]; 4 µg/mL (≈ 10.1 µM) against Pseudomonas aeruginosa [5]; greater than 128 µg/mL against Pseudomonas aeruginosa [6]. The MIC in the assay on Pseudomonas aeruginosa [7] was greater than 128 µg/mL; against Pseudomonas aeruginosa [8], greater than 1020 µg/mL; with Pseudomonas aeruginosa [9] it was 128 µg/mL (≈ 323 µM); in the assay with Pseudomonas aeruginosa [10] it was greater than 128 µg/mL; in the assay with Pseudomonas aeruginosa [11] it was 4 µg/mL (≈ 10.1 µM); in the assay with Pseudomonas aeruginosa [12], greater than 1020 µg/mL. Moreover, the MIC in the assay with Pseudomonas aeruginosa [13] was greater than 1020 µg/mL; in the assay on Pseudomonas aeruginosa [14], greater than 1020 µg/mL; with Pseudomonas aeruginosa [15], 128 µg/mL (≈ 323 µM); in the assay with Pseudomonas aeruginosa [16], greater than 128 µg/mL; in the assay with Pseudomonas aeruginosa [17] it was 4 µg/mL (≈ 10.1 µM). Besides, the “fold change (FC)” value was 11.7 in the assay with Pseudomonas aeruginosa [18]; 11.3 in the assay on Pseudomonas aeruginosa [19]; 4.8 with Pseudomonas aeruginosa [20]; 3.1 in the assay with Pseudomonas aeruginosa [21]; 0.78 in the assay with Pseudomonas aeruginosa [22].
